# High-throughput results as filed in PubChem BioAssay.
# CHRM4 agonist = human M4 muscarinic receptor agonists, primary screen, CHO-K1 cells, Fluo-8 calcium fluorescence; Muscarinic acetylcholine receptor M4 (Homo sapiens), P08173; CHO-K1 hM4/Gqi5; vehicle 0%, full acetylcholine response 100%; activation, % at 3 µM; 0.14% of 360,000 active;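 active = activation above the run mean over all test wells plus 3 SD, cut at about 32% in these data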;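 also: peak over basal fluorescence ratio per well then scaled between controls; 0% = DMSO wells and 100% = acetylcholine at EC100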
# M5 ag = human M5 muscarinic receptor agonists, primary screen, CHO-K1 cells, Fluo-8 calcium fluorescence; Muscarinic acetylcholine receptor M5 (Homo sapiens), P08912; AID 624037, 2012; CHO-K1 hM5 cells; 0% DMSO wells, 100% maximal acetylcholine response; 0.19% of 360,000 active; activation, % at 3 µM;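 active = activation above the run's mean over test compounds plus 3 SD, cut at about 23% in these data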;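 also: signal is peak over basal fluorescence ratio across the kinetic read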
# Target sequence (P08912 whole entry, looked up): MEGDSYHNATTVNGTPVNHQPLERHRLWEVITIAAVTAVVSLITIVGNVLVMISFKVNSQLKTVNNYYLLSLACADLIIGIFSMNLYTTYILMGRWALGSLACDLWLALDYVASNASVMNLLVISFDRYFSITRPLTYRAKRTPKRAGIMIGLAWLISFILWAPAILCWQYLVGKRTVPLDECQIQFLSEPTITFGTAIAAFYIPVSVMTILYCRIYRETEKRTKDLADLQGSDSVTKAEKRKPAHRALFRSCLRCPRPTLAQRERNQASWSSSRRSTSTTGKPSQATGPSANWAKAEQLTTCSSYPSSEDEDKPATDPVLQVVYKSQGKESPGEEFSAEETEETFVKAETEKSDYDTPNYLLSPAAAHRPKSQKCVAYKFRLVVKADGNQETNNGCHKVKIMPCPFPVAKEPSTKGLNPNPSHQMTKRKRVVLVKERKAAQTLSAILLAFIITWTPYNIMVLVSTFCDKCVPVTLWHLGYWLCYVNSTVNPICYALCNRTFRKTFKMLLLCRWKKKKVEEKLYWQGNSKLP
# M4 PAM = human M4 muscarinic receptor positive allosteric modulators, primary screen, CHO-K1 cells, Fluo-8 calcium fluorescence; Muscarinic acetylcholine receptor M4 (Homo sapiens), P08173; CHO-K1 hM4/Gqi5, ACh EC20; 0% = ACh EC20, 100% = maximal ACh; activation, % at 3 µM; 0.4% of 360,000 active;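 active = activation above its plate's cutoff, the mean activation of sample wells plus 3 SD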
# CHRM5 PAM = human M5 muscarinic receptor positive allosteric modulators, primary screen, CHO-K1 cells, Fluo-8 calcium fluorescence | activation, % at 3 µM | AID 624038, 2012 | CHO-K1 hM5, ACh EC20 PAM; 0% = ACh EC20, 100% = ACh EC100 | Muscarinic acetylcholine receptor M5 (Homo sapiens), P08912 | 0.3% of 360,000 active;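 active = activation above the run cutoff, the mean activation of all test compounds plus 3 SD, cut at about 18% in these data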
#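 Probe or stimulus: acetylcholine, EC20 level; Assay system: human M5 receptor in CHO-K1 cells; Schedule: compound preincubation 140 s before EC20 acetylcholine addition; Technique: intracellular calcium via Fluo-8 fluorescence; Dosing: single-point, 3 µM nominal; Read-out basis: percent activation from peak-over-basal fluorescence ratio, scaled EC20-to-EC100 acetylcholine; Repeats: one well per compound, no replicates.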
# CHRM5 antagonist = human M5 muscarinic receptor antagonists, primary screen, CHO cells, Fluo-8 calcium fluorescence; Muscarinic acetylcholine receptor M5 (Homo sapiens), P08912; CHO-hM5 cells, ACh EC80; inhibition, % at 3 µM; 0.59% of 360,000 active; AID 624040, 2012;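 active = inhibition above a per-plate cutoff, the mean of that plate's test compounds plus 3 SD, cut at about 27% in these data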;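 also: 0% = acetylcholine EC80 with DMSO and 100% = DMSO without agonist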
# M4 antag = human M4 muscarinic receptor antagonists, primary screen, CHO cells, Fluo-8 calcium fluorescence. 0.73% of 360,000 active. inhibition, % at 3 µM. CHO-hM4 cells, ACh EC80. AID 624125, 2012;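 active = inhibition above its plate's cutoff, the mean inhibition of sample wells plus 3 SD, cut at about 27% in these data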;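 also: 0% = acetylcholine EC80 with DMSO and 100% = DMSO without agonist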
# * hit, by the source's call; ! = not confirmed by another sample. Only some compounds are listed: those with a hit (about 1.8% of all), similar ones and a draw of the others.
SMILES,CHRM4 agonist,M5 ag,M4 PAM,CHRM5 PAM,CHRM5 antagonist,M4 antag
COc1ccc(-n2c(C)nn(C)c2=O)cc1,0,2,15,0,-3,9
C/C(=N\NC(=O)Cc1ccc(Cl)cc1)c1cccnc1,0,0,-5,-6,13,9
C=CCNc1nc(Nc2ccc(OC)cc2)nc(OC)n1,-1,-14,7,18*,-4,10
Cc1cccc(N(CC(=O)NCCc2ccccc2)C(=O)CCC(=O)Nc2ccccn2)c1C,6,0,-8,1,13,-19
Cc1cccc(OCc2nnc(SCC(=O)N(C(C)C)C(C)C)n2Cc2ccco2)c1C,0,-1,14,15,7,-3
Cc1ccc(NC2=NCC(=O)N2Cc2ccc3c(c2)OCO3)c(C)c1,3,1,5,6,-8,-8
O=C(Cc1ccc(NC(=O)C2CCCN(C(=O)C3CCCCC3)C2)cc1)Nc1cccc(C(=O)N2CCCC2)c1 (stereo unspecified),-2,1,17*,-5,8,-1
CCCS(=O)(=O)n1nc(-c2ccc(C)cc2)cc1N,-1,-2,-3,-5,5,-5
CC1(C)CC(NC(=O)c2ccccc2NS(=O)(=O)c2ccc(Br)cc2)CC(C)(C)N1,0,-11,-1,-6,11,-4
O=C(CCC1CCCN(C(=O)c2cc3ccccc3o2)C1)NCc1ccc(F)c(F)c1 (stereo unspecified),11,2,-8,-11,-10,-2
COc1ccc(CN(C)C(=O)CSc2nnc(C3CC3)n2C2CC2)cc1,2,1,15,8,-5,-9
CCc1ccc2oc(=O)cc(CN3CCN(Cc4ccccc4)CC3)c2c1,3,-8,-18,-15,17,65*
Cc1nc(NC(=O)c2ccco2)sc1-c1csc(Nc2ccc(Cl)cc2Cl)n1,3,47*,14,17,20,-12
O=C(NC(NC(=S)Nc1cccc(C(=O)O)c1)C(Cl)(Cl)Cl)OCc1ccccc1 (stereo unspecified),1,1,11,6,-6,-6
CC(=O)Nc1ccc(CN2CCN(C3CCCC3)C(CCO)C2)cc1 (stereo unspecified),0,-15,-24,5,4,35*
COc1ccc(NC(=O)Nc2cccc(OC)c2)cc1,6,2,-1,-3,2,5
COc1ccc(OC)c(CCNC(=O)c2ccc3c(c2)N(Cc2ccc(F)cc2)CCS3)c1,0,-5,-4,-7,17,8
COc1ccc(/C=C2/C(=O)ON=C2c2ccccc2)cc1OC,1,0,8,23*,-11,-11
CCn1c(COc2ccc3ccccc3c2C)nnc1SCC(=O)Nc1cccc(C(=O)O)c1,0,-1,25*,8,2,-9
COc1ccccc1N1CCN(Cc2cn[nH]c2-c2ccc(F)cc2)CC1,24,40*,17,-8,7,9
CCOC(=O)Cc1csc(N/N=C\c2cccc(Br)c2)n1,1,-4,8,-5,0,-14
CN1CCC(OC(=O)c2ccccc2Cl)CC1,1,-11,-11,-21,34*,2
CCOC(=O)c1ccc(NC(=O)c2nc[nH]c2C(=O)N(CC)CC)cc1,2,3,22*,4,2,-5
Cc1c(O)cccc1C(=O)N[C@@H](CSc1ccccc1)[C@H](O)CN1C[C@H]2CCCC[C@H]2C[C@H]1C(=O)NC(C)(C)C,44*!,98*!,-14,-20,85*!,-3
COc1cc(C(=O)NCCN2CCN(C(=O)c3cc(OC)c(OC)c(OC)c3)CC2)cc(OC)c1OC,0,-4,-4,0,-3,-3
SMILES,CHRM4 agonist,M5 ag,M4 PAM,CHRM5 PAM,CHRM5 antagonist,M4 antag
Cc1nccc(-c2cccc(NC(=O)Nc3ccc(Cl)cc3)c2)n1,20,8,-37,-30,28*,9
CC1Cc2cc(C3(O)C(=O)c4ccccc4C3=O)ccc2N1 (stereo unspecified),0,-7,-17,4,-2,31*
O=c1c2ccccc2nc2n1CCN2Cc1ccc(Cl)cc1,29,13,-14,-19,29*,10
CC(C)C(O)(C#CCN1CCCCC1)C(C)C,0,-8,-6,-19,31*,1
O=C(c1ccc(N2CCCCC2)c([N+](=O)[O-])c1)N1CCN(S(=O)(=O)c2ccccc2)CC1,9,-2,-11,-6,4,-1
CCCCCCn1c(=O)[nH]c2nc3cc(N)c(C)cc3nc2c1=O,37*,104*,-14,-24,37*,26
COc1cccc(/C=N/Nc2snc(SC)c2C#N)c1O,35*,21,-12,-14,17,10
CC(C)CC(=O)Nc1nc2ccc(S(=O)(=O)N3CCOCC3)cc2s1,3,1,-3,19*,-8,-10
O=C1c2cccc3c(N4CCCCC4)ccc(c23)C(=O)N1c1cccc(O)c1,41*,141*,-24,-19,37*,36*
CC(NC(=O)C1CCC(C(C)(C)C)CC1)C(c1ccccc1)N1CCOCC1 (stereo unspecified),-1,-2,-6,-2,-1,6
O=S(=O)(Nc1ccccn1)c1ccc(Cl)c2ccccc12,1,-5,6,5,8,4
COc1cccc(NC(=S)NNC(=O)c2c([N+](=O)[O-])c(C)nn2C)c1,1,3,34*,3,-10,4
CC(=O)/C=C1\OCc2ccccc21,2,2,8,-2,1,-11
Cc1ccc(C(C)C)c(OCC(=O)NC(=S)Nc2ccccc2N2CCOCC2)c1,1,-3,2,0,19,8
Cc1noc(C)c1COc1ccc(C(=O)Nc2ncccc2O)cc1,3,0,11,-4,6,-4
